This is a sample that favours compounds with a hit; in the whole collection about 2.3% have one here.
MEKK3 PB1 HTS: MEKK3-MEK5 PB1 interaction, increase or decrease; Q99759; binding response (% of control), % at 10 µM; AID 1529; 290,000 tested, 1.4% active; bead-based flow cytometry, Alexa488-MEK5 binding to MEKK3; actives lie on both sides; 0 = blocked by unlabeled MEK5, 100 = vehicle;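 active = binding response more than 3 SD above or below the average of its plate-row segment, actives on both sides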;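 also: Alexa488 bead fluorescence after subtracting the streptavidin-only scavenger bead signal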
Target sequence (Q99759 whole entry, looked up): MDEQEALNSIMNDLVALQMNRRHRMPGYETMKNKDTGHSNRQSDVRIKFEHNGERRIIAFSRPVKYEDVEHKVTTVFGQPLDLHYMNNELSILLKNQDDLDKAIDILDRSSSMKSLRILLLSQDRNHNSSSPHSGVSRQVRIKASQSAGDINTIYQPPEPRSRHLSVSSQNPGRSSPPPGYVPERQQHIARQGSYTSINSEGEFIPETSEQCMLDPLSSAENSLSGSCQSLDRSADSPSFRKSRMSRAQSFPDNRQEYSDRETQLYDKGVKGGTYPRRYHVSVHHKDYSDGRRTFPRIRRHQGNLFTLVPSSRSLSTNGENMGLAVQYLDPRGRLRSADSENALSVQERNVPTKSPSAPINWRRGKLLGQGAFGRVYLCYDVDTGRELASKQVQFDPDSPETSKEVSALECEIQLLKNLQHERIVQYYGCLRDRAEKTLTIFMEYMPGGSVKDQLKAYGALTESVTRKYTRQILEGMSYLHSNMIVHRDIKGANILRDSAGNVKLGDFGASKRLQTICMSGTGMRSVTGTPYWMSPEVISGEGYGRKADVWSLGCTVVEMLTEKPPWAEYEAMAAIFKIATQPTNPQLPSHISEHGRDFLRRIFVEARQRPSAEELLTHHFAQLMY
MEKK2mut PB1 HTS: signal of MEK5 binding to mutant human MEKK2 PB1 domain; bead flow cytometry, Alexa488-MEK5 binding to MEKK2 mutant; percent response, % at 10 µM; 290,000 tested, 0.35% active; in the data active = percent response above about 24%, passing the limit was not always enough
MEKK2 WT-MEK5: raises or lowers MEK5 binding to wildtype human MEKK2 PB1 domain; bead flow cytometry, Alexa488-MEK5 binding to MEKK2 WT; actives lie on both sides; binding response (% of control), % at 10 µM; 290,000 tested, 1.1% active; in the data active = binding response below about 67% or above about 130%
Arrestin-AP2 inh: blocks beta-arrestin peptide binding to AP2 adaptin; FITC-arrestin peptide / GST-AP2 beads, flow cytometry; AP2 beta2 appendage carries R879A mutation; inhibition, % at 10 µM; 340,000 tested, 0.31% active;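 active = inhibition above a set limit, near 3 SD of compounds lacking own fluorescence, cut at about 54% in these data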;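 also: plate controls were DMSO wells for no effect and 5 µM unlabelled arrestin peptide for full effect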
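System: GST-AP2 R879A glutathione beads | Also added: FITC-arrestin peptide, 50 nM | Times: 12 min plus 1 h, RT | Signal: Bead flow cytometry, FITC channel | Buffer or medium: PBS with 0.05% Tween 20 and 0.1% BSA | Read-out basis: Percent drop in bead-associated FITC signal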
MEKK2wt confirm: raises or lowers MEK5 binding to wildtype human MEKK2, retest; bead flow cytometry, Alexa488-MEK5 binding to MEKK2 WT; actives lie on both sides; binding response (% of control), % at 10 µM; 5,900 tested, 2.4% active; shares compounds with MEKK3 PB1 HTS; AID 1892; in the data active = binding response below about 16% or above about 210%; inactive = in between
MEKK2mut-MEK5: signal of MEK5 binding to mutant human MEKK2, retest | percent response, % at 10 µM | AID 1893 | shares compounds with MEKK3 PB1 HTS | bead flow cytometry, Alexa488-MEK5 binding to MEKK2 mutant | 5,900 tested, 2% active; in the data active = percent response mostly above about 71%, no sharp cut-off; inactive = mostly below about 38%;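 also: higher means compound restores mutant binding toward wildtype level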
MEKK3 confirm: MEKK3-MEK5 PB1 inhibition, single concentration confirmation; shares compounds with MEKK3 PB1 HTS; AID 1894; bead flow cytometry, Alexa488-MEK5 binding to MEKK3; hits give low values; binding response (% of control), % at 10 µM; 5,900 tested, 1.8% active;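 active = binding response below 72% of control, or above a set upper limit, though filed actives all read lower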;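 also: 100% = DMSO only wells and 0% = binding blocked by excess unlabeled MEK5; lower values mean stronger disruption of MEK5 binding to MEKK3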
Starred values were filed as active, the others as inactive; / = no result given; [ ] = another dose, or the depositor's remark.

SMILES	MEKK3 PB1 HTS	MEKK2mut PB1 HTS	MEKK2 WT-MEK5	Arrestin-AP2 inh	MEKK2wt confirm	MEKK2mut-MEK5	MEKK3 confirm
COC(=O)c1ccc(NC(=O)Nc2ccc(OC)c(OC)c2)cc1	93	-4	96	0	/	/	/
CC(=O)/C(=N\Nc1cccc(Cl)c1)Sc1cccc2cccnc12	88	-3	89	5	/	/	/
COc1ccc(/C=C(/NC(=O)c2ccccc2)C(=O)N/N=C/c2ccncc2)cc1	2.0*[inhibitor]	-15	2.0*[inhibitor]	12	102	3	102
CN1CCN(S(=O)(=O)c2ccc(NC(=O)c3ccc(Br)o3)cc2)CC1	41*[inhibitor]	-9	51	-2	111	10	110
CCN(CC)CCCN(Cc1cc2ccc(C)c(C)c2[nH]c1=O)C(=O)NC1CCCCC1	106	13	123	8	/	/	/
O=C(O)C1Cc2c([nH]c3ccccc23)C(c2ccc3c(c2)OCO3)N1 (stereo not given)	97	13	6.0*[inhibitor]	27	101	-4	100
Cn1cccc1CC(=O)N/N=C/C=C/c1ccco1	105	2	103	9	/	/	/
Fc1cccc(Cl)c1Cn1nnc2c(NCc3ccncc3)ncnc21	104	63*	82	-10	104	-4	95
CCOC(=O)c1sc(NC(=O)c2ccc(Cl)s2)cc1C	111	4	109	-3	/	/	/
Cc1cc(NCc2ccccc2)c2ccccc2n1	111	8	149*	1	116	9	103
COc1ccc(C(=O)NNC(=O)CCC(=O)NNC(=O)c2ccc(OC)cc2)cc1	105	7	105	4	/	/	/
CC1(C)CC(O)C(C(O)c2cccc([N+](=O)[O-])c2)C(C)(C)N1 (stereo not given)	148*	1	111	18	99	5	103
CCOC(=O)C1(Cc2ccccc2)CCCN(C(=O)c2cn[nH]c2)C1 (stereo not given)	94	0	96	7	/	/	/
CCOc1ncccc1C(=O)N=c1sccn1C	102	-1	103	18	/	/	/
Cn1c(N)c(C(=O)COC(=O)c2ccccc2C(=O)c2ccccc2)c(=O)n(C)c1=O	/	/	/	-4	/	/	/
CCN(CC)CCOc1ccc2c(c1)C(=NO)c1cc(OCCN(CC)CC)ccc1-2	100	3	117	17	/	/	/
COc1ccc(OC)c(NC(=O)CSc2nc(=O)n(Cc3ccccn3)c3c2CCC3)c1	/	/	/	-14	/	/	/
Cc1ccc(CNC(=O)COC(=O)CSc2ccc(Br)cc2C)cc1	130*	0	107	1	103	-1	105
COc1cccc(-c2ccc(NC(=O)C3CCCN(Cc4cnn(C)c4)C3)cc2)c1 (stereo not given)	100	11	132	3	/	/	/
CC(C)(C)NC(=O)NC(=O)COC(=O)Cc1coc2ccc3ccccc3c12	143*	1	112	-4	95	-3	97
CC(=O)Nc1ccccc1C(=O)C(=O)Nc1cccc(C(=O)NCc2ccc(C)cc2)c1	134*	1	108	/	96	-2	100
O=C(/C=C/c1ccco1)N(Cc1ccccc1)C1CCS(=O)(=O)C1 (stereo not given)	97	-8	101	-16	/	/	/
O=C(CSc1ccccc1C(=O)NCc1ccccc1)NC12CC3CC(CC(C3)C1)C2	134*	0	100	-8	99	0	102
CC(=O)NC1=NN(C(C)=O)C2(CCCC2)S1	132*	0	119	12	107	6	105
Cc1nc2ccccc2n1-c1ccccc1	108	11	112	4	/	/	/
CC(=O)Nc1nonc1NC(=O)c1ccc(F)cc1	109	-2	105	12	/	/	/
Cn1c(=O)c2ncn(CC(=O)N/N=C/c3ccco3)c2n(C)c1=O	140*	0	108	-10	110	2	101
Cc1ccc(-n2cc(CN(C)Cc3ncc[nH]3)c(-c3cccc(C)c3)n2)cc1	106	6	119	-2	/	/	/

From PubChem
